The source of these data is ChEMBL document CHEMBL1142266, “Structure-based virtual screening for the discovery of natural inhibitors for human rhinovirus coat protein” (J Med Chem, 2008).

Each structure is given as a SMILES string. Converted amounts (≈) assume the structure as drawn. The source made the active and inactive calls. The calls are words filed in the database; no cut-off is given here. A value given as a limit tells only on which side of the number the result lay.

Data set [1] is described as follows: Cytotoxicity against human HeLa cells after 72 hrs. In kind it is cell-based.
Data set [2] is described as follows: Selectivity index, ratio of CC50 for HeLa cells to IC50 for HRV2 in HeLa cells. In kind it is functional, Homo sapiens.
Data set [3] relates to rhinovirus A2. As to the kind of experiment: Antiviral activity against HRV2 in HeLa cells. In kind it is functional, organism-based. The settings on record: Rhinovirus A. Summed up: (§1)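 Cytopathic-effect inhibition assays in HeLa cells infected with pleconaril-sensitive HRV-1A, -2, -14 or -16. Dose-dependent inhibition of virus-induced CPE was measured, and the 50% inhibitory concentration (IC50) was derived.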

The next data set deals with Human rhinovirus 1A. As to the kind of experiment: Antiviral activity against HRV1A in HeLa cells. It counts as functional, organism-based. In short, it runs like this: as §1
The next data set has as its system rhinovirus B14. As to the kind of experiment: Antiviral activity against HRV14 in HeLa cells. It counts as functional, organism-based. Summed up:
as §1

Data set [4] concerns rhinovirus A16. As to the kind of experiment: Antiviral activity against HRV16 in HeLa cells. In kind it is functional, organism-based. In short, it runs like this: as §1
Data set [5] concerns rhinovirus A2. As to the kind of experiment: Inactivation of HRV2 assessed as reduction in plaque at 2.5 ug/ml after 1 hr. It counts as functional, organism-based. In short, it runs like this:
(§2)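 Direct-inactivation test using a modified plaque-reduction format. HRV-2 was incubated with or without compound at 37 °C for 1 h, and the suspensions were then diluted 100-fold. Residual virus titer was determined by plaque assay on HeLa cells, with pleconaril run as positive control.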

Data set [6] concerns rhinovirus A2. As to the kind of experiment: Inhibition of HRV2 absorption on HeLa cells assessed as reduction in plaques at 2.5 ug/ml after 2 hrs. In kind it is functional. The settings on record: Rhinovirus A.
For data set [7], the system named is rhinovirus A2. As to the kind of experiment: Inactivation of HRV2 assessed as reduction in plaque at 0.25 ug/ml after 1 hr. In kind it is functional. The arrangement: scale not given: the % may be the effect or the level left. In short, it runs like this:
as §2

The subject of data set [8] is rhinovirus A2. As to the kind of experiment: Inhibition of HRV2 absorption on HeLa cells assessed as reduction in plaques at 0.25 ug/ml after 2 hrs. In kind it is functional. To be noted: Rhinovirus A.
The test system of data set [9] is rhinovirus A2. As to the kind of experiment: Inhibition of HRV2 replication cycle progression. In kind it is functional, organism-based. The settings on record: Rhinovirus A.
The subject of data set [10] is rhinovirus A16. As to the kind of experiment: Inhibition of HRV16 replication cycle progression. To be noted: Rhinovirus A. It counts as functional, organism-based.
A short description of data set [11]: Selectivity for HRV2 over HRV16. It counts as functional.

Compound `C=C1CC[C@@H](O)C(C)(C)C1CC/C(C)=C/COc1ccc2ccc(=O)oc2c1` (some centres not stated) [FARNESIFEROL B] yielded a CC50 at 72 h in [1] of 8.2 µg/mL (≈ 21.4 µM). The “Ratio CC50/IC50” value in data set [2] worked out at 8.2. In the data set on rhinovirus A2 [3], this compound returned an IC50 of 1 µg/mL (≈ 2.61 µM). The result in the data set with Human rhinovirus 1A, in the data set on rhinovirus B14 and in the data set on rhinovirus A16 [4] was inactive.
Compound `C/C(=C\COc1ccc2ccc(=O)oc2c1)CCC1C(C)(C)[C@H]2CC[C@]1(C)O2` (some centres not stated) [FARNESIFEROL] yielded a CC50 at 72 h in data set [1] of 7.7 µg/mL (≈ 20.1 µM). For the same compound, the “Ratio CC50/IC50” value in [2] is 8.02. For the same compound, the result in the data set on rhinovirus A2 [5], with Human rhinovirus 1A, with rhinovirus B14 and with rhinovirus A16 [4] was inactive. In the data set with rhinovirus A2 [6], the inhibition at 2.5 µg/mL amounted to 35.2%. In addition, the IC50 in the data set on rhinovirus A2 [3] turned out to be 0.96 µg/mL (≈ 2.51 µM).
For `CC(=O)O[C@H]1CC[C@]2(C)[C@H](CC[C@@](C)(O)[C@@H]2COc2ccc3ccc(=O)oc3c2)C1(C)C` [KELLARIN], the CC50 at 72 h in data set [1] was 15.5 µg/mL (≈ 35 µM). The “Ratio CC50/IC50” value in data set [2] was less than 1. Also, in the data set on rhinovirus A2 [3], the IC50 is more than 15.5 µg/mL. Moreover, the outcome with Human rhinovirus 1A, with rhinovirus B14 and with rhinovirus A16 [4] was inactive.
Consider `C[C@H]1CC=C2[C@H](CC[C@H](O)C2(C)C)[C@@]1(C)COc1ccc2ccc(=O)oc2c1` [MICROLOBIDENE], for which the midpoint of cytotoxicity in [1], the CC50 at 72 h, lay at 10 µg/mL (≈ 26.1 µM). In [2], the “Ratio CC50/IC50” value was less than 1. Also, the IC50 in the data set on rhinovirus A2 [3] was more than 10 µg/mL. Further, the result with Human rhinovirus 1A, in the data set with rhinovirus B14 and in the data set with rhinovirus A16 [4] was inactive.
The compound `Cc1cc(CCCOc2c(C)cc(-c3noc(C(F)(F)F)n3)cc2C)on1` [PLECONARIL] yielded a CC50 at 72 h in [1] of 12.6 µg/mL (≈ 33 µM). Further, in [2], the “Ratio CC50/IC50” value was 1260. In the data set with rhinovirus A2 [7], the Activity is recorded as 84.3%. Also, the inhibition at 0.25 µg/mL in the data set with rhinovirus A2 [8] was 100%. For the same compound, the values for the EC50 in the data set on rhinovirus A2 [9] and in the data set on rhinovirus A16 [10] were 40 nM and 570 nM, respectively. Besides, the Selectivity ratio in data set [11] came to 10. Besides, the IC50 with rhinovirus A2 [3] came to 0.01 µg/mL (≈ 0.0262 µM); with Human rhinovirus 1A, 0.02 µg/mL (≈ 0.0524 µM); in the data set with rhinovirus B14 (Rhinovirus B), 0.02 µg/mL (≈ 0.0524 µM); in the data set with rhinovirus A16 [4] (Rhinovirus A), 0.02 µg/mL (≈ 0.0524 µM).
